Measurements taken from ChEMBL document CHEMBL1150563, “Six new diarylheptanoids from the seeds of Alpinia blepharocalyx” (2001).

Key:
[1] = Antiproliferative activity against mouse Colon 26-L5 cells by MTT assay; type: functional; details: read-out: ED50 (the source's name)
In short: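 Murine colon 26-L5 carcinoma cells grown in RPMI-1640 with 10% fetal calf serum, 0.1% NaHCO3 and 2 mM glutamine. Cell viability in presence and absence of agent measured by MTT; 5-fluorouracil served as positive control. ED50 derived from the mean of six determinations.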

HT-1080 = assay: Antiproliferative activity against human HT1080 cells by MTT assay; type: functional; details: read-out: ED50 (the source's name)
In short: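 Human HT-1080 fibrosarcoma cells grown in Eagle's MEM with 10% fetal calf serum, 0.1% NaHCO3 and 2 mM glutamine. Viability with and without test agent read by MTT assay; 5-fluorouracil as positive control. ED50 calculated from the mean of six determinations.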

| SMILES | EC50 [1] | EC50 (HT-1080) |
| --- | --- | --- |
| Oc1cc(O)cc(O)c1 [PHLOROGLUCINOL] | 26.4 µM | 20.9 µM |
| O=Cc1ccc(O)cc1 [4-HYDROXYBENZALDEHYDE] | > 100 µM | > 100 µM |
| COc1cc(O)cc2c1C(=O)C[C@@H](c1ccc(O)cc1)O2 | > 100 µM | > 100 µM |
| Oc1ccc(CC[C@H](O)C[C@@H](O)CCc2ccc(O)cc2)cc1 | 12.8 µM | 94.4 µM |
| CCO[C@H](/C=C/c1ccccc1)C[C@@H](O)CCc1ccc(O)cc1 | 94.6 µM | > 100 µM |
| COc1cc(O)cc(OC)c1C(=O)/C=C/c1ccc(O)cc1 | 28.7 µM | 50.5 µM |
| CCO[C@@H](/C=C/c1ccccc1)C[C@@H](O)CCc1ccc(O)cc1 | > 100 µM | > 100 µM |
| CO[C@@H](/C=C/c1ccccc1)C[C@@H](O)CCc1ccc(O)cc1 | > 100 µM | > 100 µM |
| O=C(O)/C=C/c1ccc(O)cc1 [COUMARIC ACID] | > 100 µM | > 100 µM |
| COc1cc(O)cc(O)c1C(=O)/C=C/c1ccc(O)cc1 [HELICHRYSETIN] | 64.7 µM | 40.1 µM |
| COC(=O)/C=C/c1ccc(O)cc1 [METHYL P-HYDROXYCINNAMATE] | 84.2 µM | > 100 µM |
| CO[C@H](/C=C/c1ccccc1)C[C@@H](O)CCc1ccc(O)cc1 | 86.4 µM | > 100 µM |
| O=C(/C=C/C=C/c1ccc(O)cc1)CCc1ccc(O)cc1 | 57.7 µM | 78.8 µM |
| CO[C@@H](CCc1ccc(O)cc1)CC(=O)/C=C/c1ccc(O)cc1 | 5.2 µM | 10.1 µM |
| O=C(/C=C(O)/C=C/c1ccc(O)cc1)CCc1ccc(O)cc1 | 62.6 µM | > 100 µM |
| COc1cc(/C=C/c2ccccc2)oc(=O)c1 [DESMETHOXYYANGONIN] | > 100 µM | > 100 µM |
| CC[C@H](CC[C@@H](C)[C@H]1CC[C@H]2[C@@H]3CC=C4C[C@@H](O[C@@H]5O[C@H](CO)[C@@H](O)[C@H](O)[C@H]5O)CC[C@]4(C)[C@H]3CC[C@]12C)C(C)C [SITOGLUSIDE] | > 100 µM | > 100 µM |
| O=C(/C=C/c1ccc(O)cc1)c1ccc(O)cc1 [4,4'-DIHYDROXYCHALCONE] | > 100 µM | > 100 µM |
| COc1cc(/C=C/c2ccc(O)cc2)oc(=O)c1 | 20.7 µM | 20.1 µM |
| O=c1[nH]cc(F)c(=O)[nH]1 [FLUOROURACIL] | 0.5 µM | 8 µM |
| CC(=O)/C=C/c1ccc(O)cc1 | > 100 µM | > 100 µM |
